Data published in ChEMBL document CHEMBL1138325, “Design, synthesis, in vitro, and in vivo characterization of phenylpiperazines and pyridinylpiperazines as potent and selective antagonists of the melanocortin-4 receptor” (J Med Chem, 2007).

Key:
[1] = target: Melanocyte-stimulating hormone receptor (Homo sapiens, UniProt Q01726); assay: Displacement of [125I]NDPMSH from human MC1R expressed in HEK293 cells at 10 uM; assay type: cell-based
[2] = AUC in dog at 10 mg/kg, po; assay type: ADME, organism-based, Canis lupus familiaris; parameters: dose 10 mg/kg, route oral; conditions: plasma
[3] = Half life in CD1 mouse at 5 mg/kg, iv; assay type: ADME, organism-based; parameters: dose 5 mg/kg, route intravenous; conditions: in vivo
Summary of the method: (§1)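 CD-1 mice, three animals, dosed i.v. at 5 mg/kg and by oral gavage at 10 mg/kg. Plasma CL, Vd, t1/2, Cmax, Tmax, oral AUC and F% were derived. Brain concentrations and brain/plasma ratios at 1 and 4 h were taken from the i.v. dosing.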

[4] = Tmax in dog at 10 mg/kg, po; assay type: ADME, organism-based, Canis lupus familiaris; parameters: dose 10 mg/kg, route oral; conditions: in vivo
[5] = target: T1, Cytochrome P450 1A2 (Homo sapiens, UniProt P05177); assay: Inhibition of CYP1A2; assay type: ADME
T1 sequence (P05177 whole entry): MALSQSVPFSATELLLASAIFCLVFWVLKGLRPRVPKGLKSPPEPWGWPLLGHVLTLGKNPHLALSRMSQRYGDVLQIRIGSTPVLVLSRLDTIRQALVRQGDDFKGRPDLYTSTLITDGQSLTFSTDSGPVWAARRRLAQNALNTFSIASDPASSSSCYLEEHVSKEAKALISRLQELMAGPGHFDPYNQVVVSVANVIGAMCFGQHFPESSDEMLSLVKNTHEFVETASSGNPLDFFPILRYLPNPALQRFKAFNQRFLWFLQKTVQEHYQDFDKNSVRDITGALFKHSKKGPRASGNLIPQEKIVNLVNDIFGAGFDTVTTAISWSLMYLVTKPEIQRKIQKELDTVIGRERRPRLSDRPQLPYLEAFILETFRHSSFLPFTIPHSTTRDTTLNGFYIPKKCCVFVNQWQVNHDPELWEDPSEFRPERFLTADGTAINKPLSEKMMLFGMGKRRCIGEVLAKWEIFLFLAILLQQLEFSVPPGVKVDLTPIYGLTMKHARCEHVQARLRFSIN

[6] = Tmax in Sprague-Dawley rat at 5 mg/kg, iv and 10 mg/kg, po; assay type: ADME, organism-based; conditions: in vivo
Summary of the method: (§2)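 Sprague–Dawley rats, three animals per route; i.v. dose 5 mg/kg and oral 10 mg/kg. Brain concentrations and brain/plasma ratios taken from the oral dosing at 1 and 4 h post-dose.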

[7] = Half life in Sprague-Dawley rat at 5 mg/kg, iv and 10 mg/kg, po; assay type: ADME, organism-based; conditions: in vivo
[8] = target: Cytochrome P450 3A4 (Homo sapiens, UniProt P08684); assay: Inhibition of CYP3A4; assay type: ADME
Sequence of Cytochrome P450 3A4 (P08684 whole entry): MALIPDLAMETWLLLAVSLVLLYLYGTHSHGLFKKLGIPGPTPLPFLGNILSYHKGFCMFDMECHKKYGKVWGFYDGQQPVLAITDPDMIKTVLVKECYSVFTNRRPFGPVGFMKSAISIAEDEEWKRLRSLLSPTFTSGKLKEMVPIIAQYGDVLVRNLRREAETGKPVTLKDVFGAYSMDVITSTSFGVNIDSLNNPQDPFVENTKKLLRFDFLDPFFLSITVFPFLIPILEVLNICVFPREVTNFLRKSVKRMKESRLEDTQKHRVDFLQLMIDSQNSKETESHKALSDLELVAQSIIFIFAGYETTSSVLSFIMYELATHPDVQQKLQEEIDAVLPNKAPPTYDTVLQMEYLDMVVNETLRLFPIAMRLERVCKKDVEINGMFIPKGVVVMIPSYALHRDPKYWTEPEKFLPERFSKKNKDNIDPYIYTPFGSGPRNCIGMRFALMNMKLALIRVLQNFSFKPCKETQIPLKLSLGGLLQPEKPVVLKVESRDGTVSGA

[9] = Tmax in CD1 mouse at 10 mg/kg, ip; assay type: ADME, organism-based; parameters: dose 10 mg/kg, route intraperitoneal; conditions: in vivo
[10] = Plasma concentration in CD1 mouse at 10 mg/kg, ip after 8 hrs; assay type: ADME, organism-based; parameters: dose 10 mg/kg, route intraperitoneal
[11] = Bioavailability in CD1 mouse at 10 mg/kg, po; assay type: ADME, organism-based; conditions: in vivo; summary of the method: as §1
[12] = AUC in CD1 mouse at 10 mg/kg, ip; assay type: ADME, organism-based; parameters: dose 10 mg/kg, route intraperitoneal; conditions: plasma
Summary of the method: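 CD-1 mice, single intraperitoneal dose of 10 mg/kg, n = 3. Plasma concentration followed over time, giving Cmax, Tmax and AUC.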

[13] = Ratio of drug level in brain to plasma in Sprague-Dawley rat at 10 mg/kg, po after 1 hr; assay type: ADME, organism-based; parameters: dose 10 mg/kg, route oral; conditions: brain and plasma, read-out: BPR; summary of the method: as §2

Sequence of Melanocyte-stimulating hormone receptor (Q01726 whole entry, looked up): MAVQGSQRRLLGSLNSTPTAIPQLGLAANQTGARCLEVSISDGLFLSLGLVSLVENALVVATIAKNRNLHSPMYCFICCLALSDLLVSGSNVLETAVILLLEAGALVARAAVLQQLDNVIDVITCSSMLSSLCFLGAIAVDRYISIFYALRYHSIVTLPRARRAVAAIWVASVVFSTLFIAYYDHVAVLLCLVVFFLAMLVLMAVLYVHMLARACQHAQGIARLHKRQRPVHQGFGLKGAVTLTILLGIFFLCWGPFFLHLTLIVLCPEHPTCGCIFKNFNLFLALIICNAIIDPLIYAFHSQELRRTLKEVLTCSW

## CC(C)C[C@H](NC(=O)CCN(C)C)c1cc(Cl)ccc1N1CCN(C(=O)[C@H](C)Cc2ccc(Cl)cc2)CC1
[1]
  Activity: 20%
[2]
  AUC: 1480 ng·h/mL
[3]
  half-life: 3.5 h
[4]
  Tmax: 1 h
[5]
  IC50: > 10 µM
[6]
  Tmax: 6 h
[7]
  half-life: 2.2 h
[8]
  IC50: > 10 µM
[9]
  Tmax: 0.3 h
[10]
  concentration at 8 h: 100 ng/mL
[11]
  bioavailability: 23%
[12]
  AUC: 3070 ng·h/mL
[13]
  Kp at 1 h: 0.1
